{"source": "ChEMBL document CHEMBL1138485", "about": "“Discovery of inducible nitric oxide synthase (iNOS) inhibitor development candidate KD7332, part 1: Identification of a novel, potent, and selective series of quinolinone iNOS dimerization inhibitors that are orally active in rodent pain models” (J Med Chem, 2009)", "key": {"Nitric oxide synthase 3": {"target": "T1, Nitric oxide synthase 3 (Homo sapiens, UniProt P29474)", "T1 sequence (P29474 whole entry)": "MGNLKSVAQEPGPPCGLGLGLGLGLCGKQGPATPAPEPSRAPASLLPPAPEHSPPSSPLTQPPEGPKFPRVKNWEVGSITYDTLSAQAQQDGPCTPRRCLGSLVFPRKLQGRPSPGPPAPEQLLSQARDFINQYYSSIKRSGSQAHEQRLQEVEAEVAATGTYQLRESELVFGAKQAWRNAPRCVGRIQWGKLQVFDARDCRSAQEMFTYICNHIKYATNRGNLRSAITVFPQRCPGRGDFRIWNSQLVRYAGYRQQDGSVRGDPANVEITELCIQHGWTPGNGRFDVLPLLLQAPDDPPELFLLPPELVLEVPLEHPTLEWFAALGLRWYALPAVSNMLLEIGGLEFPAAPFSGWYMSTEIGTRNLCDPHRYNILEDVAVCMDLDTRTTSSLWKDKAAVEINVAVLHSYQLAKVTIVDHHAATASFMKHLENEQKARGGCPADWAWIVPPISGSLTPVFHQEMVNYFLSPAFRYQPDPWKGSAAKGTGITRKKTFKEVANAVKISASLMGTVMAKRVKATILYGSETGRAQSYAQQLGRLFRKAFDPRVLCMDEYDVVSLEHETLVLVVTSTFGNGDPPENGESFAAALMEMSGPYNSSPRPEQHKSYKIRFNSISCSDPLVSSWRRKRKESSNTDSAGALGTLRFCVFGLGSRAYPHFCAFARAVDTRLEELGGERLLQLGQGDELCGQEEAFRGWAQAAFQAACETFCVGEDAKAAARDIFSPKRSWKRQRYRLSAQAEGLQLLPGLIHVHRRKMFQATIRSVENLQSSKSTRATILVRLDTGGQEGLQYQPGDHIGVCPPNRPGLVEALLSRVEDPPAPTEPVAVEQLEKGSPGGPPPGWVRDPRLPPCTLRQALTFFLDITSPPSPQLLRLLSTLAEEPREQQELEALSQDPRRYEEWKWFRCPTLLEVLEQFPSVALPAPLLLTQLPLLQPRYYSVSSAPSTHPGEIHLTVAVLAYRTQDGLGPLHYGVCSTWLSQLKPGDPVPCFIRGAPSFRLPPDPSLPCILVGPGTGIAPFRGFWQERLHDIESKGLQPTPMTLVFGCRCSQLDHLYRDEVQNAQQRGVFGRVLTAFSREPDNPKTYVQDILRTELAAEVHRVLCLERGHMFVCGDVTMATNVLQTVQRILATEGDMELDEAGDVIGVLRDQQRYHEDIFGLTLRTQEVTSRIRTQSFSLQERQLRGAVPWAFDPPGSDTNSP", "test": "Inhibition of human eNOS expressed in HEK293 cells assessed as NO production by transient transfection assay", "assay_type": "cell-based", "how_it_was_run": "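HEK293 cells grown to ~70% confluence in DMEM/10% FBS with pen/strep, transfected with 15 µg human eNOS plasmid plus Fugene 6 (3:1 µL:µg), 4 h at 37 °C, 10% CO2. Cells replated at 5 × 10⁵/mL, compound added at once, 24 h incubation, then A23187 (83 nM final). After 18 h, NO read by DAN fluorescence.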"}, "[1]": {"target": "T2, Nitric oxide synthase, inducible (Homo sapiens, UniProt P35228)", "T2 sequence (P35228 whole entry)": "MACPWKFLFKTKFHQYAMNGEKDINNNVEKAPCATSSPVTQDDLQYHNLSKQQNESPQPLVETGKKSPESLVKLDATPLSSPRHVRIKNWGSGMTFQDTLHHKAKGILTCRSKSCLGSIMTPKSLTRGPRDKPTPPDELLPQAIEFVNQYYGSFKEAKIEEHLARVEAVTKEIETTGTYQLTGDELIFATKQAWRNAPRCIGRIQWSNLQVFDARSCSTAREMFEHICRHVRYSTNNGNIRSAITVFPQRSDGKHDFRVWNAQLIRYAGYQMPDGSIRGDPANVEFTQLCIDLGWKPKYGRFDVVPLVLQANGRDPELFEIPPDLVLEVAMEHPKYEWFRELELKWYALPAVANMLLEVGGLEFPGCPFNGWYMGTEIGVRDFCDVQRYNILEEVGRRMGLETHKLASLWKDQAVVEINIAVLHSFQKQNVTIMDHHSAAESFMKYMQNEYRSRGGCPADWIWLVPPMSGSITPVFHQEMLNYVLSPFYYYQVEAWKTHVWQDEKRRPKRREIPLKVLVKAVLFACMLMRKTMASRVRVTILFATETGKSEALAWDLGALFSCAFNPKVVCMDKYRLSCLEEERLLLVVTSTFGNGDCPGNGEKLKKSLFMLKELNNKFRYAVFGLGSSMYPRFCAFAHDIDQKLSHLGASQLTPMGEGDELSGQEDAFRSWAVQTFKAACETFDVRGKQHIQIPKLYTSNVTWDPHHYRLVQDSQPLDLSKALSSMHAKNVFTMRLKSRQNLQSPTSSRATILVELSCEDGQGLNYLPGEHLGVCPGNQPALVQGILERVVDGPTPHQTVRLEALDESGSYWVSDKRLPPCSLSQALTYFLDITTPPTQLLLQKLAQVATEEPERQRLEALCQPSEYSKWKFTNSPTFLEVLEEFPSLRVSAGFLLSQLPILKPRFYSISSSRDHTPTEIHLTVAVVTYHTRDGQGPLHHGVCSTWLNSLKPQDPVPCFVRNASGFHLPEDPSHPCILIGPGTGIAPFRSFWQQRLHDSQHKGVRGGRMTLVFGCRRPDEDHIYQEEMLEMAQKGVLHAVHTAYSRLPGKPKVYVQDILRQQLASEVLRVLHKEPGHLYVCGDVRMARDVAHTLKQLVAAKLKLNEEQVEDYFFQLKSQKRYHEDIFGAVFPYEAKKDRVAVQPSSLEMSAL", "test": "Inhibition of human iNOS expressed in HEK293 cells assessed as NO production by transient transfection assay", "assay_type": "cell-based", "how_it_was_run": "(§1)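 HEK293 cells grown to ~70% confluence in DMEM/10% FBS with pen/strep. Cells transiently transfected with 10 µg human or murine iNOS plasmid (Fugene 6), 4 h at 37 °C, 10% CO2. Trypsinized, plated at 5 × 10⁵ cells/mL and dosed at once; 1400W 100 µM final as positive control. After 18 h, NO read as DAN fluorescence (10 µg/mL, 20 min RT, then NaOH). EC50 from 3 runs, 10-point curves, n = 8/point.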"}, "Mus musculus": {"tested_on": "Mus musculus", "test": "Reduction of plasma nitrate level in LPS-challenged BALB/c mouse at 30 mg/kg, po", "assay_type": "functional", "set-up": "scale not given: the % may be the effect or the level left", "how_it_was_run": "(§2)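 Male Balb/c mice were dosed by oral gavage (90% PEG/5% Tween 80/5% PVP + 90% CMC (0.5% w/v)) at t = 0 h, 30 mg/kg for single-dose lines. LPS 10 mg/kg ip in 0.9% NaCl followed immediately. At 6 h, EDTA plasma was taken for nitrate and drug levels. Nitrate reduction is relative to vehicle; ED50 came from full oral dose-response.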"}, "[2]": {"target": "T3, Nitric oxide synthase, inducible (Mus musculus, UniProt P29477)", "T3 sequence (P29477 whole entry)": "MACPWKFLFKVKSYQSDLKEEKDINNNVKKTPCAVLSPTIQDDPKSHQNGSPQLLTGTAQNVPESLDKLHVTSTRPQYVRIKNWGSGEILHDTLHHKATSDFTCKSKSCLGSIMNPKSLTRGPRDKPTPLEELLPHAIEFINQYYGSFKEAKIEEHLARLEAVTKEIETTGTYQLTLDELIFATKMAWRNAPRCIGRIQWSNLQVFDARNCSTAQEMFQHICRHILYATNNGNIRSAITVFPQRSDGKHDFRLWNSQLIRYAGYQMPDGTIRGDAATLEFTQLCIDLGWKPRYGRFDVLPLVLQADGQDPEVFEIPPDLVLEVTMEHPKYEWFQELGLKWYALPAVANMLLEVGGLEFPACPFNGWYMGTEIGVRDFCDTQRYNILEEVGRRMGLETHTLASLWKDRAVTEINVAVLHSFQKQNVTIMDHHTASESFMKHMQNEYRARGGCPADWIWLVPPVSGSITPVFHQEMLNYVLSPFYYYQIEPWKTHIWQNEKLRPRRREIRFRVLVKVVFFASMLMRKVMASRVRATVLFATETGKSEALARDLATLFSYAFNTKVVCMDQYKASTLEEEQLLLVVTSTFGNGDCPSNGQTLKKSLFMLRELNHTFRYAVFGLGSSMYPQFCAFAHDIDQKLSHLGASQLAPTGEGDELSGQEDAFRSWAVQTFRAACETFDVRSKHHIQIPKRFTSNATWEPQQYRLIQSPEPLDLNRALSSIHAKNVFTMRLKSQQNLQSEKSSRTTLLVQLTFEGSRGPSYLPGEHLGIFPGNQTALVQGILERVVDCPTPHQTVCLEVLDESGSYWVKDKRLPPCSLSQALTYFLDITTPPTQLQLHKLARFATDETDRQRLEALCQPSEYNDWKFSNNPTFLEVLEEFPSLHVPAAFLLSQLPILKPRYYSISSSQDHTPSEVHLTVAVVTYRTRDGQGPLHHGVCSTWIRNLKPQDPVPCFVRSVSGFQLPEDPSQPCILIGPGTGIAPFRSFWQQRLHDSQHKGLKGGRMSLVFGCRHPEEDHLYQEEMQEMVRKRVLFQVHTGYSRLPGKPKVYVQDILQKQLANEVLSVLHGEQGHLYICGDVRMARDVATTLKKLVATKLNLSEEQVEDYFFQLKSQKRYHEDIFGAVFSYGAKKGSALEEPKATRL", "test": "Inhibition of mouse iNOS expressed in HEK293 cells assessed as NO production in by transient transfection assay", "assay_type": "cell-based", "how_it_was_run": "as §1"}, "Nitric oxide synthase 1": {"target": "Nitric oxide synthase 1 (Homo sapiens, UniProt P29475)", "sequence (P29475 whole entry)": "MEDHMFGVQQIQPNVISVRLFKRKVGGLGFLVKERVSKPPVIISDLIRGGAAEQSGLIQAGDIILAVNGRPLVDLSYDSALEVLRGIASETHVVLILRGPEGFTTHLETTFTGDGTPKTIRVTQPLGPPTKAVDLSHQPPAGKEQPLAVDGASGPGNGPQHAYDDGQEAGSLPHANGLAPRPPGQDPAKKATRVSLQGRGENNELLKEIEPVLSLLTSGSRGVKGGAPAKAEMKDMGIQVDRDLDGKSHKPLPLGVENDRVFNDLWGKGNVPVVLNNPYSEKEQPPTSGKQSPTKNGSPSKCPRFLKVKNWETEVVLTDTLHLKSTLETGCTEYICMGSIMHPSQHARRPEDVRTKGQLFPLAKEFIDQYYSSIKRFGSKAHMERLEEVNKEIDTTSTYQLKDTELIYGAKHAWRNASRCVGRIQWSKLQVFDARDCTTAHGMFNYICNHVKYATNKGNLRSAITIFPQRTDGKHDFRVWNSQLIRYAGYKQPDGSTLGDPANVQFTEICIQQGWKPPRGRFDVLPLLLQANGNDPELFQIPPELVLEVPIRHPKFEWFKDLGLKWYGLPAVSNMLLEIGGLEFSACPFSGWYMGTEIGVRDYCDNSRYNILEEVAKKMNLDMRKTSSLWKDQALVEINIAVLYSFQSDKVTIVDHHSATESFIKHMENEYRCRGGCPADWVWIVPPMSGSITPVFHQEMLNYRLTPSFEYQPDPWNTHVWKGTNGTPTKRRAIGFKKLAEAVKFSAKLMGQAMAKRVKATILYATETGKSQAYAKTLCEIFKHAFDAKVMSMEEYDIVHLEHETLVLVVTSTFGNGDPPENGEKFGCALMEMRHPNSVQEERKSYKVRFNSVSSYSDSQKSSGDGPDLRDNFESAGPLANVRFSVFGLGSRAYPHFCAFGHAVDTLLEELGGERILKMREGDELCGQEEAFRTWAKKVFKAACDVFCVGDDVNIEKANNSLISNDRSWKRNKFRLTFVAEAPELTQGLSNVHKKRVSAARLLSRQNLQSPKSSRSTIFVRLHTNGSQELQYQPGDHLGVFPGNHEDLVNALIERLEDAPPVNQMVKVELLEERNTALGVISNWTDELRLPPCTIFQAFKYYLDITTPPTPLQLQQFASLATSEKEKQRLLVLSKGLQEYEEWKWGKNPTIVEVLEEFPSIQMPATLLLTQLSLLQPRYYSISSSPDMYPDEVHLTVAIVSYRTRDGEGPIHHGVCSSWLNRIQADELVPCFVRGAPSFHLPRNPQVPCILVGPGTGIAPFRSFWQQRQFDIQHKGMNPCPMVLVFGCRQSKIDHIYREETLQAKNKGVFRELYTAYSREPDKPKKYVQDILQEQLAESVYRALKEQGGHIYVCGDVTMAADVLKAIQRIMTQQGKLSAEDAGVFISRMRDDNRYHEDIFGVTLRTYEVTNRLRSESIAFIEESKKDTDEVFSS", "test": "Inhibition of human nNOS expressed in HEK293 cells assessed as NO production by transient transfection assay", "assay_type": "cell-based"}, "[3]": {"target": "T2, Nitric oxide synthase, inducible", "test": "Inhibition of human iNOS expressed in HEK293 cells assessed as NO production at 100 uM by transient transfection assay", "assay_type": "cell-based"}, "[4]": {"test": "Drug level in LPS-challenged BALB/c mouse plasma at 30 mg/kg, po after 6 hrs", "assay_type": "ADME, organism-based", "set-up": "dose 30 mg/kg, route oral", "how_it_was_run": "as §2"}}, "note": "pEC50: −log10 of the molar value.", "data": [{"compound": "Cc1ncsc1C(=O)N(Cc1c(F)c(=O)[nH]c2c(F)cccc12)c1cccc(Cl)c1", "values": [{"measurement": "pEC50", "setting": "Nitric oxide synthase 3", "value": 4.46}, {"measurement": "pEC50", "setting": "[1]", "value": 7.59}, {"measurement": "Activity", "setting": "Mus musculus", "value": 29, "unit": "%"}, {"measurement": "pEC50", "setting": "[2]", "value": 6.89}, {"measurement": "pEC50", "setting": "Nitric oxide synthase 1", "value": "< 5.00"}]}, {"compound": "COc1cc(CN(C(=O)c2scnc2C)c2cccc(Cl)c2)c2cccc(F)c2n1", "values": [{"measurement": "inhibition", "setting": "[3]", "value": "< 50", "unit": "%"}, {"measurement": "pEC50", "setting": "[1]", "value": "< 4.00"}]}, {"compound": "Cc1ncsc1C(=O)N(Cc1ccnc2c(F)cccc12)c1cccc(Cl)c1", "values": [{"measurement": "inhibition", "setting": "[3]", "value": "< 50", "unit": "%"}, {"measurement": "pEC50", "setting": "[1]", "value": "< 4.00"}]}, {"compound": "Cc1ncsc1C(=O)N(Cc1cc(=O)n(C)c2c(F)cccc12)c1cccc(Cl)c1", "values": [{"measurement": "inhibition", "setting": "[3]", "value": "< 50", "unit": "%"}, {"measurement": "pEC50", "setting": "[1]", "value": "< 4.00"}]}, {"compound": "Cc1ncsc1C(=O)N(Cc1c[n+]([O-])cc2c(F)cccc12)c1cccc(Cl)c1", "values": [{"measurement": "pEC50", "setting": "[1]", "value": 7.06}, {"measurement": "Activity", "setting": "Mus musculus", "value": 20, "unit": "%"}, {"measurement": "pEC50", "setting": "[2]", "value": 6.18}, {"measurement": "concentration at 6 h", "setting": "[4]", "value": 39, "unit": "ng/mL"}]}, {"compound": "Cc1noc(C)c1C(=O)N(Cc1cc(=O)[nH]c2c(F)c(F)ccc12)c1cccc(Cl)c1", "values": [{"measurement": "pEC50", "setting": "Nitric oxide synthase 3", "value": 5.92}, {"measurement": "pEC50", "setting": "[1]", "value": 8.52}, {"measurement": "Activity", "setting": "Mus musculus", "value": 67, "unit": "%"}, {"measurement": "pEC50", "setting": "[2]", "value": 7.66}, {"measurement": "pEC50", "setting": "Nitric oxide synthase 1", "value": 7.01}]}, {"compound": "Cc1ncsc1C(=O)N(Cc1cc[nH]c(=O)c1)c1cccc(Cl)c1", "values": [{"measurement": "inhibition", "setting": "[3]", "value": "< 50", "unit": "%"}, {"measurement": "pEC50", "setting": "[1]", "value": "< 4.00"}]}]}
